Results as given in ChEMBL document CHEMBL3352812, “Shogaol-huprine hybrids: dual antioxidant and anticholinesterase agents with β-amyloid and tau anti-aggregating properties” (Bioorg Med Chem, 2014).

Legend:
[1] = Antioxidant activity assessed as DPPH free radical scavenging activity measured as trolox equivalent after 30 mins by spectrophotometry; assay type: physicochemical; parameters: unit not given beside the values; conditions: 0.5 h
Summary of the method: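 Sample or trolox (5 µL) mixed with 250 µL methanolic DPPH (0.025 g/L), shaken, held in darkness 30 min, absorbance at 515 nm. Calibrated with trolox solutions; reported as µmol trolox/µmol compound; triplicate, mean ± SEM of three experiments.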

[2] = Antioxidant activity assessed as ABTS free radical scavenging activity measured as trolox equivalent after 1 hr by spectrophotometry; assay type: physicochemical
Summary of the method: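 ABTS radical cation generated by passing 5 mM ABTS stock through MnO2 and filtering; 245 µL radical solution added to 5 µL sample or trolox, stirred 30 s, kept dark 1 h, A734 read against MeOH blanks. Trolox calibration; expressed as µmol trolox/µmol compound; triplicate analyses, mean ± SEM of three experiments.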

[3] = Antioxidant activity assessed as total polyphenolics measured as gallic acid equivalent after 30 mins by Folin-Ciocalteu assay; assay type: physicochemical; conditions: 0.5 h
[4] = molecular target: Microtubule-associated protein tau (Homo sapiens) (UniProt P10636); assay: Inhibition of aggregation of TAU (unknown origin) expressed in Escherichia coli BL21 (DE3) at 10 uM after 24 hrs by thioflavin S fluorescence assay
Summary of the method: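 E. coli BL21(DE3) with pTARA (T7 RNA polymerase under pBAD) transformed with pRKT42 encoding four-repeat tau; overnight culture at 37 °C in M9 with 0.5% glucose, ampicillin 50 µg/mL, chloramphenicol 12.5 µg/mL. Th-S fluorescence at 455 nm (ex 375 nm) normalised to OD600, with induced untreated cells as 100%; mean ± SEM of four experiments.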

Acetylcholinesterase [5] = molecular target: T1, Acetylcholinesterase (Homo sapiens, UniProt P22303); assay: Inhibition of human recombinant AChE using acetylthiocholine iodide as substrate preincubated for 20 mins before substrate addition by Ellman method
in vitro = conditions: PAMPA
[6] = molecular target: Amyloid-beta precursor protein (Homo sapiens) (UniProt P05067); assay: Inhibition of aggregation of amyloid beta (1 to 42) (unknown origin) expressed in Escherichia coli BL21 (DE3) at 10 uM after 24 hrs by thioflavin S fluorescence assay
Summary of the method: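 E. coli BL21(DE3) carrying Aβ42 plasmid grown overnight at 37 °C in LB with kanamycin 50 µg/mL; diluted into LB with kanamycin, 1 mM IPTG, compound in DMSO and Th-S, grown 24 h at 37 °C, 1400 rpm; DMSO-only negative control. Th-S emission 455 nm (ex 375 nm) normalised to OD600, induced untreated cells set as 100%; mean ± SEM of four experiments.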

Cholinesterase [7] = molecular target: T2, Cholinesterase (Homo sapiens, UniProt P06276); assay: Inhibition of human serum BChE using butyrylthiocholine iodide preincubated for 20 mins before substrate addition by Ellman method
Summary of the method: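 Ellman spectrophotometric assay in 0.1 M phosphate buffer. Enzymes were human recombinant AChE and human serum BChE. Inhibitor (at least 10 increasing concentrations, in duplicate) was preincubated 20 min at 37 °C. Acetylthiocholine iodide (450 µM, AChE) or butyrylthiocholine iodide (300 µM, BChE) was then added and reacted 5 min at 37 °C, with absorbance read at 414 nm. The no-inhibitor control set 100% activity. IC50 came from non-linear regression, at least 4 experiments.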

Cholinesterase [8] = molecular target: T2, Cholinesterase; assay: Inhibition of human serum BChE using butyrylthiocholine iodide at 10 uM preincubated for 20 mins before substrate addition by Ellman method
Acetylcholinesterase [9] = molecular target: T1, Acetylcholinesterase; assay: Inhibition of human recombinant AChE using acetylthiocholine iodide as substrate at 10 uM preincubated for 20 mins before substrate addition by Ellman method

T1 sequence (P22303 whole entry): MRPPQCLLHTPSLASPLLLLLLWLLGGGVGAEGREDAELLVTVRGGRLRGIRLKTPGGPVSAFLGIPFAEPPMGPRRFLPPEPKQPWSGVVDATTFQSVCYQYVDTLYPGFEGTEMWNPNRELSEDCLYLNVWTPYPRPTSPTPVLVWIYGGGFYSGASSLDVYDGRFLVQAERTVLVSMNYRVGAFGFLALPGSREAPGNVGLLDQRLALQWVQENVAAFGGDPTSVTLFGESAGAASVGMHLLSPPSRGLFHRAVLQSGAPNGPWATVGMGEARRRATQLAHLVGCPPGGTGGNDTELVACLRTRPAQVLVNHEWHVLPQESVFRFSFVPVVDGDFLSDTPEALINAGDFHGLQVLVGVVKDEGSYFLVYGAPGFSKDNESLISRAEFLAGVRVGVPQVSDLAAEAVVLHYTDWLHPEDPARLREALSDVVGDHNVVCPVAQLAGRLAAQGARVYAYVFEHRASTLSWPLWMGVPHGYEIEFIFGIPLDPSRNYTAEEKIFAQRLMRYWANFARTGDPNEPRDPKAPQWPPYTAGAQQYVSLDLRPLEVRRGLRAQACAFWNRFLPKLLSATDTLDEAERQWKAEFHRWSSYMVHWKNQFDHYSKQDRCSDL
Sequence of Amyloid-beta precursor protein (Homo sapiens) (P05067 whole entry): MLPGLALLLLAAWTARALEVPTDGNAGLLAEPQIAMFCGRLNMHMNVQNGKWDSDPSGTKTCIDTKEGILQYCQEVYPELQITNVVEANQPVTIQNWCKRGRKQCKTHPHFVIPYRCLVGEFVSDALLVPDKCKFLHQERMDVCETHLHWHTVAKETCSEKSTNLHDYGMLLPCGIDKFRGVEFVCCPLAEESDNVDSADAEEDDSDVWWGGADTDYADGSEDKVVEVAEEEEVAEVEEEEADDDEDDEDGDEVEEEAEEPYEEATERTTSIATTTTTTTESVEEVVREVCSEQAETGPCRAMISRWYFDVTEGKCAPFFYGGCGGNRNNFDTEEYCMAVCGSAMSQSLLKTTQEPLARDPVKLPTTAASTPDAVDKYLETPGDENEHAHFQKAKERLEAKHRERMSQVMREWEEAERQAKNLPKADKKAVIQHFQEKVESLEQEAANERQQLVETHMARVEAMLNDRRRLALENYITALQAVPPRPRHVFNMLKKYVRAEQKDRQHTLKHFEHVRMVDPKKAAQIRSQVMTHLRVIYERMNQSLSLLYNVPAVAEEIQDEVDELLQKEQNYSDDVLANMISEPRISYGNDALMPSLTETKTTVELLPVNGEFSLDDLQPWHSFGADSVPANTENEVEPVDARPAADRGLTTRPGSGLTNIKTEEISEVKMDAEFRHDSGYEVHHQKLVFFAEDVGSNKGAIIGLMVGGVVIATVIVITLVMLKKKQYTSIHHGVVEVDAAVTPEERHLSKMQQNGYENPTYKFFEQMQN
T2 sequence (P06276 whole entry): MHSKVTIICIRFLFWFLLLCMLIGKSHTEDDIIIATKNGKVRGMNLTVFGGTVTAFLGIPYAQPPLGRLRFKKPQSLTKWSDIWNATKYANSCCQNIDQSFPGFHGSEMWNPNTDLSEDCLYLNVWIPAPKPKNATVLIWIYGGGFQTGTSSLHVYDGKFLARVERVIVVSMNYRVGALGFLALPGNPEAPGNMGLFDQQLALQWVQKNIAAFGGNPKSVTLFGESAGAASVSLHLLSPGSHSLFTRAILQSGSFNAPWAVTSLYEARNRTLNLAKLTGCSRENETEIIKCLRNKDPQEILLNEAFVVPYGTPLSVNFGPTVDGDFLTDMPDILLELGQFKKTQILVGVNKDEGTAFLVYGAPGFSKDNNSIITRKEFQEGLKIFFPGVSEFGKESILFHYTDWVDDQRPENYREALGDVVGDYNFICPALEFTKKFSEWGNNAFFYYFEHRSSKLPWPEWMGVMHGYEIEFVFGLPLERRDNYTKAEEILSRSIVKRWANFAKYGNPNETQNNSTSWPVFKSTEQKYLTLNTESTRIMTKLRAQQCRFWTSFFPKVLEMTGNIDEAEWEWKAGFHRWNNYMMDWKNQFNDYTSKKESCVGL
Sequence of Microtubule-associated protein tau (Homo sapiens) (P10636 whole entry): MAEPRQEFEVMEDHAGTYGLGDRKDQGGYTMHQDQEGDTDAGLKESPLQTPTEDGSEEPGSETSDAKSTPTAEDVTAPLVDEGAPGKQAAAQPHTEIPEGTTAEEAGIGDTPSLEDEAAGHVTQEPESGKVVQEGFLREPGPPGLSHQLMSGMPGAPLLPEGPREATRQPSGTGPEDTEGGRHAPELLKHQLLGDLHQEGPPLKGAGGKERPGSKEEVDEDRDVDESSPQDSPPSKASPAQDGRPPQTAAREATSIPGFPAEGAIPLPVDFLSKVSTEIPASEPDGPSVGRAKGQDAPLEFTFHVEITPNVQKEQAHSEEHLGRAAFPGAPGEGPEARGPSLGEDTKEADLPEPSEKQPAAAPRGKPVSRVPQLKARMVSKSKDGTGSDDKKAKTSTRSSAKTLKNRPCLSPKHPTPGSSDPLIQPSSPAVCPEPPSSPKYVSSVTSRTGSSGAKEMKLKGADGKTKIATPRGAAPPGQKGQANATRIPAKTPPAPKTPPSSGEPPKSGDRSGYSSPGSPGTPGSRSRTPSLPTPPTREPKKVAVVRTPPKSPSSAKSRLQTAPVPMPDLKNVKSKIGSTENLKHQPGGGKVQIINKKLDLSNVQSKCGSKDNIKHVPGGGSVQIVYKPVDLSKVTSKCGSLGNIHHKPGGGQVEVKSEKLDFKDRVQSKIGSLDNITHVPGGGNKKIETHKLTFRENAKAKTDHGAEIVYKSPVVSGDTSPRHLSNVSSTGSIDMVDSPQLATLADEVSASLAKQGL

Structure (SMILES) | Activity [1] | Activity [2] | Activity [3] [mgequiv/g] | inhibition [4] [%] | IC50 (Acetylcholinesterase [5]) [nM] | Papp (in vitro) [×10⁻⁶ cm/s] | inhibition [6] [%] | IC50 (Cholinesterase [7]) [nM] | inhibition (Cholinesterase [8]) [%] | inhibition (Acetylcholinesterase [9]) [%]
COc1cc(CCC(=O)/C=C/c2ccc(CNc3c4c(nc5cc(Cl)ccc35)CC3CC(C)=CC4C3)cc2)ccc1O (stereo not given) | 8.8 | 10.5 | 50 | 51 | 18.3 | 6.5 | 70.6 | 742 |  | 
CC1=CC2Cc3nc4cc(Cl)ccc4c(N)c3C(C1)C2 (stereo not given) [HUPRINE Y] | 1 | 2.6 | 10.2 | 7.6 |  |  | 8.9 |  |  | 
COc1cc(CCC(=O)/C=C/c2ccc(CNc3c4c(nc5cc(Cl)ccc35)CC3CC(C)=CC4C3)cc2)cc(CN(C)C)c1O (stereo not given) | 2.8 | 11.8 | 68.8 | 40.1 | 21.1 | 8.4 | 53.9 | 181 |  | 
O=C(O)c1cc(O)c(O)c(O)c1 [GALLIC ACID] | 10.3 | 18.6 | 1033 |  |  |  |  |  |  | 
CCCCC/C=C/C(=O)CCc1ccc(O)c(OC)c1 [SHOGAOL] | 12.2 | 26.2 | 384 | 9.2 |  | 14.7 | 10.5 |  | 6 | 28
COc1cc(CCC(=O)/C=C/CCCNc2c3c(nc4cc(Cl)ccc24)CC2CC(C)=CC3C2)ccc1O (stereo not given) | 6.6 | 7.6 | 29.8 | 35.2 | 6.7 | 11.7 | 39.3 | 982 |  | 
